Assay results from different studies.
Compare with care: the assays were run in different laboratories.
Target: Citron Rho-interacting kinase (CIT, Homo sapiens, UniProt O14578)

With Nc1ncc2c(n1)-c1c([nH]c3ccc(C#CC4CC4)cc13)CCCC2 the remaining binding was 88% (binding, competition with immobilised ligand; 1 µM).
O=C(Nc1c[nH]nc1C(=O)NC1CCNCC1)c1cc(F)cc(F)c1 has a remaining binding of 100% (binding, competition with immobilised ligand; 1 µM).
c1cnn2ncc(-c3ccnc(N4CCC45COC5)n3)c2c1 gave a remaining binding of 84% (binding; 1 µM).
COc1cccc(CNC(=O)c2nc3scc(COCc4ccc(C(=O)O)cc4)c3c(=O)[nH]2)c1 gave a remaining binding of 100% (cell-free assay, competition with immobilised ligand; 1 µM).
The remaining binding of N[C@H]1CCN(c2nccc(-c3cnn4ncccc34)n2)C1 is reported as 100% (binding; 1 µM).
For CCC(=O)N[C@H]1CC[C@@H](C(=O)N(C)c2ccc(-c3nc4ccccc4o3)cc2)C1, the remaining binding was 99% (cell-free assay, competition with immobilised ligand; 1 µM).
The remaining binding of O=C(c1ccc(Nc2ncc(Cl)c(-c3ccc(Cl)s3)n2)cc1)N1CCC(N2CCCC2)CC1 is reported as 30% (binding, competition with immobilised ligand; 1 µM).
COc1cnc(Nc2cccc(S(N)(=O)=O)c2)nc1N1CCN(c2ccccc2)C(=O)C1 has a remaining binding of 100% (binding, competition with immobilised ligand; 1 µM).
With FC(F)(F)Oc1cccc(-c2cnc3ccc(-c4ccncc4)nn23)c1 the remaining binding was 34% (cell-free assay, competition with immobilised ligand; 5 µM).
CC1CCCN1c1nccc(-c2cnn3ncccc23)n1 (stereo not shown) gave a remaining binding of 82% (binding; 1 µM).
O=C(NCCCN1CCOCC1)c1ccc(Nc2ncc(Cl)c(-c3ccc(Cl)s3)n2)cc1 has a remaining binding of 63% (binding, competition with immobilised ligand; 1 µM).
The remaining binding of F[C@@H]1CCN(c2nccc(-c3cnn4ncccc34)n2)C1 is reported as 75% (binding; 1 µM).
For Cc1cnc(Nc2ccc(C(=O)N3CCC(N4CCCC4)CC3)cc2)nc1-c1cc2ccccc2s1, the remaining binding was 65% (binding, competition with immobilised ligand; 1 µM).
For CNC(=O)c1ccc(Nc2ncc(C(F)(F)F)c(NCc3nccnc3N(C)S(C)(=O)=O)n2)cc1, the remaining binding was 68% (cell-free assay, competition with immobilised ligand; 0.1 µM).
For COc1ncc2cc3ccccc3nc2c1C#N, the remaining binding was 40% (cell-free assay, competition with immobilised ligand; 5 µM).
For CN(C)c1nccc(-c2cnn3ncccc23)n1, the remaining binding was 86% (binding; 1 µM).
The remaining binding of CC(=O)c1c(NS(C)(=O)=O)c2cc(-c3ccc(Cl)cc3)c(-c3ccc(Cl)cc3Cl)nc2n(C)c1=O is reported as 96% (cell-free assay, competition with immobilised ligand; 1 µM).
With CN(CCCC(F)(F)F)c1nccc(-c2cnn3ncccc23)n1 the remaining binding was 88% (binding; 1 µM).
With CS(=O)(=O)c1cc(C2(NC(=O)c3cncc4c3cnn4-c3ccc(F)cc3)CC2)ccn1 the remaining binding was 100% (cell-free assay, competition with immobilised ligand; 1 µM).
